ChEMBL document CHEMBL4052613, “Structure-activity relationship studies of 1,7-diheteroarylhepta-1,4,6-trien-3-ones with two different terminal rings in prostate epithelial cell models” (Eur J Med Chem, 2017)

Tests used:
PWR-1E = experiment: Antiproliferative activity against human PWR-1E cells after 3 days by WST-1 assay; assay type: cell-based; conditions: 72 h
How it was run: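 PWR-1E non-neoplastic prostate epithelial cells grown in keratinocyte serum-free medium with bovine pituitary extract and recombinant human EGF. WST-1 proliferation read-out after 3 days of exposure.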

PC-3 [1] = experiment: Induction of apoptosis in human PC3 cells assessed as necrotic cells at 5 uM after 16 hrs by F2N12S orange and SYTOX green double staining based flow cytometry (reference value: 2 to 3%); assay type: functional
PC-3 [2] = experiment: Induction of apoptosis in human PC3 cells assessed as necrotic cells at 40 uM after 16 hrs by F2N12S orange and SYTOX green double staining based flow cytometry (reference value: 2 to 3%); assay type: functional
PC-3 [3] = experiment: Induction of apoptosis in human PC3 cells assessed as apoptotic cells at 40 uM after 16 hrs by F2N12S orange and SYTOX green double staining based flow cytometry (reference value: 2 to 3%); assay type: functional
PC-3 [4] = experiment: Induction of apoptosis in human PC3 cells assessed as viable cells at 40 uM after 16 hrs by F2N12S orange and SYTOX green double staining based flow cytometry (reference value: 95%); assay type: functional; conditions: PC-3, 16 h, read-out: Activity
PC-3 [5] = experiment: Induction of apoptosis in human PC3 cells assessed as apoptotic cells at 10 uM after 16 hrs by F2N12S orange and SYTOX green double staining based flow cytometry (reference value: 2 to 3%); assay type: functional
PC-3 [6] = experiment: Induction of apoptosis in human PC3 cells assessed as necrotic cells at 10 uM after 16 hrs by F2N12S orange and SYTOX green double staining based flow cytometry (reference value: 2 to 3%); assay type: functional
PC-3 [7] = experiment: Induction of apoptosis in human PC3 cells assessed as necrotic cells at 20 uM after 16 hrs by F2N12S orange and SYTOX green double staining based flow cytometry (reference value: 2 to 3%); assay type: functional
PC-3 [8] = experiment: Induction of apoptosis in human PC3 cells assessed as viable cells at 10 uM after 16 hrs by F2N12S orange and SYTOX green double staining based flow cytometry (reference value: 95%); assay type: functional; conditions: PC-3, 16 h, read-out: Activity
PC-3 [9] = experiment: Induction of apoptosis in human PC3 cells assessed as viable cells at 20 uM after 16 hrs by F2N12S orange and SYTOX green double staining based flow cytometry (reference value: 95%); assay type: functional; conditions: PC-3, 16 h, read-out: Activity
PC-3 [10] = experiment: Induction of apoptosis in human PC3 cells assessed as viable cells at 30 uM after 16 hrs by F2N12S orange and SYTOX green double staining based flow cytometry (reference value: 95%); assay type: functional; conditions: PC-3, 16 h, read-out: Activity
PC-3 [11] = experiment: Induction of apoptosis in human PC3 cells assessed as necrotic cells at 30 uM after 16 hrs by F2N12S orange and SYTOX green double staining based flow cytometry (reference value: 2 to 3%); assay type: functional
PC-3 [12] = experiment: Induction of apoptosis in human PC3 cells assessed as apoptotic cells at 5 uM after 16 hrs by F2N12S orange and SYTOX green double staining based flow cytometry (reference value: 2 to 3%); assay type: functional
PC-3 [13] = experiment: Induction of apoptosis in human PC3 cells assessed as apoptotic cells at 20 uM after 16 hrs by F2N12S orange and SYTOX green double staining based flow cytometry (reference value: 2 to 3%); assay type: functional
PC-3 [14] = experiment: Induction of apoptosis in human PC3 cells assessed as apoptotic cells at 30 uM after 16 hrs by F2N12S orange and SYTOX green double staining based flow cytometry (reference value: 2 to 3%); assay type: functional
PC-3 [15] = experiment: Induction of apoptosis in human PC3 cells assessed as viable cells at 5 uM after 16 hrs by F2N12S orange and SYTOX green double staining based flow cytometry (reference value: 95%); assay type: functional; conditions: PC-3, 16 h, read-out: Activity

Row | SMILES | IC50 (PWR-1E) [µM] | Activity (PC-3 [1]) [%] | Activity (PC-3 [2]) [%] | Activity (PC-3 [3]) [%] | viability at 40 µM (PC-3 [4]) [%] | Activity (PC-3 [5]) [%] | Activity (PC-3 [6]) [%] | Activity (PC-3 [7]) [%] | viability at 10 µM (PC-3 [8]) [%] | viability at 20 µM (PC-3 [9]) [%] | viability at 30 µM (PC-3 [10]) [%] | Activity (PC-3 [11]) [%] | Activity (PC-3 [12]) [%] | Activity (PC-3 [13]) [%] | Activity (PC-3 [14]) [%] | viability at 5 µM (PC-3 [15]) [%]
1 | COc1cc(/C=C/C(=O)CC(=O)/C=C/c2ccc(O)c(OC)c2)ccc1O [CURCUMIN] | 8.14 | – | – | – | – | – | – | – | – | – | – | – | – | – | – | –
2 | CN[C@@H]1C[C@H]2O[C@@](C)([C@@H]1OC)n1c3ccccc3c3c4c(c5c6ccccc6n2c5c31)C(=O)NC4 [STAUROSPORINE] | – | 4 | 9 | 60 | 31 | 10 | 6 | 8 | 84 | 68 | 46 | 8 | 9 | 24 | 47 | 87
